The text below walks through data of ChEMBL document CHEMBL4382210, “Identification of novel benzothiopyranone compounds against Mycobacterium tuberculosis through scaffold morphing from benzothiazinones” (Eur J Med Chem, 2018).

Series [1] is described as follows: Metabolic stability in human liver microsomes assessed as parent compound remaining at 1 uM measured after 30 mins in presence of NADPH by LC-MS/MS analysis. The series is classed as ADME, Microsome. Conditions: read-out: Stability. The method in brief:
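Male CD-1 mouse or pooled human liver microsomes (1 mg/mL protein), compound at 1 µM, 37 °C. Reaction started with 1 mM NADPH and quenched with cold ACN/MeOH containing internal standard. Parent remaining measured by LC-MS/MS; the 30-min value is normalised to time zero.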

Series [2] in a line: Half life in human hepatocytes assessed per million cells at 1 uM incubated up to 120 mins by LC-MS/MS analysis. The series is classed as ADME, cell-based, Hepatocyte. The method in brief:
(§1)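 Pooled male CD-1 mouse or pooled human hepatocytes at 1 million cells/mL final, compound at 1 µM. Incubated at 37 °C in a CO2 incubator with shaking (~100 rpm). Samples taken at 0, 15, 30, 60, 90 and 120 min and quenched with cold ACN/MeOH containing internal standard. Parent compound remaining measured by LC-MS/MS.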

Series [3] can be described thus: Elimination half life in BALB/C mouse at 10 mg/kg, iv by LC/TSQ quantum access mass spectrometry. Conditions: in vivo, read-out: beta t1/2 (converted). Type of series: ADME, organism-based. The method in brief:
(§2)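 Male Balb/c mice (22–23 g), three per route. Single dose of 25 mg/kg p.o. (2.5 mg/mL in 0.5% carboxymethyl cellulose + 0.5% Tween 80) or 10 mg/kg i.v. (2.0 mg/mL in 20% HP-β-CD with 4 mol/L HCl). Blood sampled 5, 15, 30 min, 1, 2, 4, 7, 24 h. Plasma extracted with acetonitrile plus terfenadine internal standard, then LC-MS/MS on a C18 column. F = (AUCpo×dose_iv)/(AUCiv×dose_po).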

A short description of series [4]: MRT (0 to infinity) in BALB/C mouse at 10 mg/kg, iv by LC/TSQ quantum access mass spectrometry. Type of series: ADME, organism-based. The settings on record: in vivo. The gist of the method:
as §2

Series [5] in a line: AUC (0 to 24 hrs) in BALB/C mouse at 25 mg/kg, po by LC/TSQ quantum access mass spectrometry. The series is classed as ADME, organism-based. Also on record: time < 24 hr, dose 25 mg/kg, route oral. The settings on record: in vivo. The method in brief: as §2
In series [6] the target is Cytochrome P450 2C19 (Homo sapiens, UniProt P33261). The experiment in a line: Inhibition of CYP2C19 in human liver microsomes after 20 mins by LC-MS/MS analysis. The series is classed as ADME. The method in brief:
(§3)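 Compound at 0.1–50 µM incubated 20 min with human liver microsomes (0.2 mg/mL) and the CYP isoform, alongside isoform-specific probe substrates. Substrate remaining measured by LC-MS/MS at each concentration to derive IC50.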

Series [7] can be described thus: Elimination half life in BALB/C mouse at 25 mg/kg, po by LC/TSQ quantum access mass spectrometry. Conditions: in vivo, read-out: beta t1/2 (converted). The series is classed as ADME, organism-based. The method in brief: as §2
A short description of series [8]: MRT (0 to infinity) in BALB/C mouse at 25 mg/kg, po by LC/TSQ quantum access mass spectrometry. The series is classed as ADME, organism-based. Conditions: in vivo. The method in brief:
as §2

A short description of series [9]: Intrinsic clearance in human hepatocytes assessed per million cells at 1 uM incubated up to 120 mins by LC-MS/MS analysis. Type of series: ADME, cell-based, Hepatocyte. Conditions: read-out: CLH. The method in brief: as §1
Series [10] has as its system HepG2. The series is described as follows: Cytotoxicity against human HepG2 cells assessed as reduction in cell viability after 48 hrs by MTT assay. Conditions: HepG2, 48 h. Type of series: cell-based. The gist of the method: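 Vero or HepG2 cells in RPMI1640 with 10% FBS at 37 °C, 5% CO2, seeded at 4×10^5 cells/mL. Threefold dilutions at 64–0.26 µg/mL final for 48 h. Cells then washed with HBSS, MTT added for 4 h, absorbance read at 492 nm. IC50 taken relative to untreated control.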

Series [11] is described as follows: Tmax in BALB/C mouse at 25 mg/kg, po by LC/TSQ quantum access mass spectrometry. The series is classed as ADME, organism-based. Conditions: in vivo. The method in brief:
as §2

Series [12] addresses Cytochrome P450 3A4 (Homo sapiens, UniProt P08684). The series is described as follows: Inhibition of CYP3A4 in human liver microsomes after 20 mins by LC-MS/MS analysis. The series is classed as ADME. The gist of the method:
as §3

Series [13] can be described thus: Acute toxicity in BALB/C mouse assessed as mouse survival at 2 g/kg, po administered as single dose measured during 7 days observation period. The series is classed as organism-based. The settings on record: in vivo, 2000 mg/kg, 168 h. The method in brief:
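Female Balb/c mice (18–21 g), ten animals, given one oral dose of 2 g/kg. Survivors counted after 7 days of observation.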

The structures appear in SMILES notation.

Chain of Cytochrome P450 3A4 (P08684 whole entry): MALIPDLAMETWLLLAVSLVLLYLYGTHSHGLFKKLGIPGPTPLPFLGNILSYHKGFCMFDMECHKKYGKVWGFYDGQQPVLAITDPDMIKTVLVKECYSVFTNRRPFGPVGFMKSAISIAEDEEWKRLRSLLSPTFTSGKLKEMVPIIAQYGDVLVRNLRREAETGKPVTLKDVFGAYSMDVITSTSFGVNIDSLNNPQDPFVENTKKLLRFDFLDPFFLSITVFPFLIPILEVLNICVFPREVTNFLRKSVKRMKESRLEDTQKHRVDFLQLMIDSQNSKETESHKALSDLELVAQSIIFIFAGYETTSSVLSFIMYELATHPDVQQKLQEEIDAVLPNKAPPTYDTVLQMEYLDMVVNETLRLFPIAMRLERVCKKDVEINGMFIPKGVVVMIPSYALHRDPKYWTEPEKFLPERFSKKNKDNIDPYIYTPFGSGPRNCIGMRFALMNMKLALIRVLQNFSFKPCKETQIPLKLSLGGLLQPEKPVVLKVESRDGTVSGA
Chain of Cytochrome P450 2C19 (P33261 whole entry, canonical isoform): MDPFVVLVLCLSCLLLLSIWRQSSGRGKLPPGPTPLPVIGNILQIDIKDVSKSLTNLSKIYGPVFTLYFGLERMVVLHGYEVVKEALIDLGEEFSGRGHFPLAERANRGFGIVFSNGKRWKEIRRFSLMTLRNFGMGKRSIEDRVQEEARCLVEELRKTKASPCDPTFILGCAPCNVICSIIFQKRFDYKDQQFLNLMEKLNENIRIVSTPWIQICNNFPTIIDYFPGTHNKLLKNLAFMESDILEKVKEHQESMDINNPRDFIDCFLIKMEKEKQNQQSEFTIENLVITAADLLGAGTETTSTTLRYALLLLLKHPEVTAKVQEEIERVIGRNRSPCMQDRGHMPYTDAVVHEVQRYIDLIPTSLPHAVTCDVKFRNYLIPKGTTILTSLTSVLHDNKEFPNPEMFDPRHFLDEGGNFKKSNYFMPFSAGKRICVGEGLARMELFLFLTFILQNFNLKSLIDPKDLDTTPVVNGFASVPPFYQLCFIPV

For the molecule `O=c1cc(N2CCN(CC3CCCCC3)CC2)sc2c([N+](=O)[O-])cc(C(F)(F)F)cc12`, in series [1], the remaining at 0.5 h, 1 µM worked out at 66.7%. The half-life at 1 µM in series [2] was 3.73 h. Moreover, the half-life was 6.54 h in series [3] and 7.25 h in series [7]. For the same molecule, the MRT inf was determined as 4.91 h in series [4] and 6.59 h in series [8]. In series [5], this molecule registered an exposure AUC(0-t) at 24 h of 1580 ng·h/mL. In addition, the 50% inhibitory concentration (IC50) is greater than 50 µM in [6], greater than 64 µg/mL in [10] and greater than 50 µM in [12]. Further, the hepatocyte CLint at 1 µM in series [9] worked out at 3.1 µL/min/1e6 cells. Besides, the Tmax in [11] was 0.5 h. In [13], the Activity entry is recorded as “Non-Toxic”.
